Measurements: ChEMBL document CHEMBL1154615, “Hydroxamates: relationships between structure and plasma stability” (J Med Chem, 2009)

Legend:
[1] = Stability in potassium phosphate buffer at pH 7.4; format: physicochemical
[2] = (§1) Metabolic stability in Sprague-Dawley rat plasma at 10 uM by LC-MS/MS analysis; format: ADME, cell-free; settings: Sprague-Dawley
How it was run: (§2)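 Pooled mixed-gender Sprague Dawley lithium-heparin rat plasma, 80 µL per time point in duplicate. Plasma is pre-incubated 5 min at 37 °C, then 30 min with 2 mM PMSF (final) where applied. Compound is added to 10 µM final in 1% DMSO. Quantified by LC-MSMS (MRM or SIM) against an internal standard with a per-compound calibration curve. Result is reported as t1/2.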

[3] = system: Plasma; test: (§3) Metabolic stability in Sprague-Dawley rat plasma at 10 uM by LC-MS/MS analysis in presence of esterase inhibitor PMSF; format: ADME, cell-free; settings: 10 µM; how it was run: as §2
[4] = Stability in phosphate buffer saline at pH 7.4; format: physicochemical
[5] = organism: Homo sapiens; test: Metabolic stability in human plasma by LC-MS/MS analysis
[6] = Half life in rat at 100 mg/kg, po; format: ADME, organism-based; design: dose 100 mg/kg, route oral; settings: in vivo
[7] = Half life in po dosed rat; format: ADME, organism-based; settings: in vivo
[8] = as §3; format: ADME, cell-free; settings: Sprague-Dawley, with PMSF (esterase inhibitor); how it was run: as §2
[9] = Half life in rat at 100 mg/kg, iv; format: ADME, organism-based; design: dose 100 mg/kg, route intravenous; settings: in vivo
[10] = system: Plasma; test: as §1; format: ADME, cell-free; settings: 10 µM; how it was run: as §2

SMILES	Stability [1]	half-life at 10 µM [2]	also measured
O=C(CCc1ccccc1)NO	Stable	1.5 h	–
O=C(/C=C/c1ccccc1)NO	Stable	6.2 h	–
O=C(NO)C(Cc1ccccc1)C(=O)NCc1ccc(F)cc1 (centres undefined)	Stable	0.8 h	t1/2 [3]: 15 h; half-life [4]: > 24 h; half-life [5]: > 24 h
O=C(NO)/C(=C\c1ccccc1)C(=O)NCc1ccc(F)cc1	Stable	22 h	half-life [4]: > 24 h; half-life [5]: > 24 h
O=C(NCc1ccc(F)cc1)c1cc2ccccc2n(O)c1=O	Stable	> 48 h	–
O=C(CC(=O)NCc1ccc(F)cc1)NO	Stable	10.5 h	–
CC(C)Cc1ccc(C(=O)N(C)O)cc1	–	–	half-life [6]: 0.3 h
CC(C)Cc1ccc(CC(=O)N(C)O)cc1	–	–	half-life [6]: < 0.3 h
O=C(NO)/C(=C/c1ccccc1)C(=O)NCc1ccc(F)cc1	Stable	4.1 h	half-life [4]: > 24 h; half-life [5]: > 24 h
CC(=O)N1CCC(C(=O)NO)(S(=O)(=O)c2ccc(Oc3ccc(Cl)cc3)cc2)CC1	–	–	half-life [7]: 0.86 h
O=C(COc1ccccc1)NO	Stable	3 h	–
O=C(CCOc1ccccc1)NO	Stable	1.4 h	–
O=C(NO)C1(S(=O)(=O)c2ccc(Oc3ccc(Cl)cc3)cc2)CCN(C2CC2)CC1	–	–	half-life [7]: 0.74 h
O=C(NO)C1(C(=O)NCc2ccc(F)cc2)CC1	Stable	22.3 h	–
O=C(Cc1ccc(F)cc1)NC(Cc1ccccc1)C(=O)NO (centres undefined)	Stable	1.3 h	–
CC(Cc1ccccc1)(C(=O)NO)C(=O)NCc1ccc(F)cc1 (centres undefined)	Stable	3 h	–
CC(C(=O)NO)C(=O)NCc1ccc(F)cc1 (centres undefined)	Stable	33 h	–
CC(C)(C(=O)NO)C(=O)NCc1ccc(F)cc1	Stable	19.9 h	–

SMILES	Stability [1]	half-life at 10 µM [2]	also measured
O=C(NO)c1ccc(C#CC2CC2)cc1	Stable	4 h	–
CN(O)C(=O)C(Cc1ccccc1)C(=O)NCc1ccc(F)cc1 (centres undefined)	Stable	0.5 h	–
CC(C)(C)OC(=O)N[C@H](Cc1ccccc1)C(=O)NO	Stable	< 1 h	–
CCOC(=O)[C@H](CCc1ccccc1)N[C@@H](C)C(=O)N1CCC[C@H]1C(=O)O	–	0.05 h	half-life at 10 µM [8]: > 24 h
CC1(C)ON=C(C(Cc2ccccc2)C(=O)NCc2ccc(F)cc2)O1 (centres undefined)	Stable	1 h	–
CN(O)C(=O)/C=C/c1ccc2ccccc2c1	–	–	half-life [9]: 6 min
CC(C)Cc1ccc(C(C)C(=O)N(C)O)cc1 (centres undefined)	–	–	half-life [6]: > 0.3 h
CC(C)Cc1ccc(CCC(=O)N(C)O)cc1	–	–	half-life [6]: < 0.3 h
CC(C)Cc1ccc(/C=C/C(=O)N(C)O)cc1	–	–	half-life [6]: < 0.3 h
CN1CCC(C(=O)NO)(S(=O)(=O)c2ccc(Oc3ccc(Cl)cc3)cc2)CC1	–	–	half-life [7]: 1.25 h
CCN1CCC(C(=O)NO)(S(=O)(=O)c2ccc(Oc3ccc(Cl)cc3)cc2)CC1	–	–	half-life [7]: 1.19 h
O=C(NO)C1(S(=O)(=O)c2ccc(Oc3ccc(Cl)cc3)cc2)CCNCC1	–	–	half-life [7]: 1.8 h
O=C(NO)c1ccccc1 [BENZOHYDROXAMATE]	Stable	> 24 h	–
CC(C)Cc1ccc(C(C)C(=O)NO)cc1 (centres undefined) [IBUPROXAM]	–	–	half-life [6]: 0.3 h
O=C(Cc1ccccc1)NO [PHENYLACETOHYDROXAMIC ACID]	Stable	> 24 h	–
O=C(CCCc1ccccc1)NO [PHENYLBUTYRYLHYDROXAMIC ACID]	Stable	–	t1/2 [10]: 2 h
O=C(CCCCCCC(=O)Nc1ccccc1)NO [VORINOSTAT]	–	9.7 h	–
